ChEMBL document CHEMBL1137781, “Synthesis and preclinical evaluation of novel PET probes for P-glycoprotein function and expression” (J Med Chem, 2009)

Tests used:
Conditions in all cases: in vivo
[1] = Biodistribution in Wistar rat entorhinal cortex at 11+/-2 MBq, iv after 80 mins; assay type: ADME, organism-based
Outline: (§1)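 Male Wistar rats (12 h light/dark, chow ad libitum) were fitted with a femoral arterial cannula under isoflurane. They were pretreated via tail vein with saline, cyclosporin A (50 mg/kg), or nonradioactive tracer compound (15 mg/kg; 10 mg/mL in saline with 35% ethanol). The 11C tracer was then given via penile vein, followed by 76 min microPET. Animals were then terminated; excised tissues were weighed and gamma-counted with decay correction. Values are SUVs (tissue MBq/g × body weight g / injected MBq).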

[2] = tested on: Hippocampus; experiment: Biodistribution in Wistar rat hippocampus at 11+/-2 MBq, iv after 80 mins; assay type: ADME, organism-based; outline: as §1
[3] = Biodistribution in Wistar rat medulla at 11+/-2 MBq, iv after 80 mins; assay type: ADME, organism-based, Medulla of organ; outline: as §1
[4] = tested on: Pons; experiment: Biodistribution in Wistar rat pons at 11+/-2 MBq, iv after 80 mins; assay type: ADME, organism-based
[5] = tested on: Striatum; experiment: Biodistribution in Wistar rat striatum at 11+/-2 MBq, iv after 80 mins; assay type: ADME, organism-based
[6] = tested on: Bone; experiment: Biodistribution in Wistar rat bone at 11+/-2 MBq, iv after 80 mins; assay type: ADME, organism-based, Bone element
[7] = tested on: Colon; experiment: Biodistribution in Wistar rat colon at 11+/-2 MBq, iv after 80 mins; assay type: ADME, organism-based; outline: as §1
[8] = tested on: Heart; experiment: Biodistribution in Wistar rat heart at 11+/-2 MBq, iv after 80 mins; assay type: ADME, organism-based; outline: as §1
[9] = tested on: Ileum; experiment: Biodistribution in Wistar rat ileum at 11+/-2 MBq, iv after 80 mins; assay type: ADME, organism-based; outline: as §1
[10] = tested on: Liver; experiment: Biodistribution in Wistar rat liver at 11+/-2 MBq, iv after 80 mins; assay type: ADME, organism-based; outline: as §1
[11] = tested on: Lung; experiment: Biodistribution in Wistar rat lung at 11+/-2 MBq, iv after 80 mins; assay type: ADME, organism-based; outline: as §1
[12] = tested on: Plasma; experiment: Biodistribution in Wistar rat plasma at 11+/-2 MBq, iv after 80 mins; assay type: ADME, organism-based
Outline: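 Male Wistar rats under isoflurane with saline pretreatment via tail vein. Carbon-11 tracer (8–15 MBq, saline-diluted) was given via the penile vein. After the 76 min microPET list-mode scan, the anesthetized animals were killed and blood collected. Plasma was separated by centrifugation (5 min, 1000g), weighed, and gamma-counted with decay correction. Results are given as SUV (tissue MBq/g × body weight/injected dose).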

[13] = Biodistribution in Wistar rat red blood cells at 11+/-2 MBq, iv after 80 mins; assay type: ADME, organism-based, Erythrocyte
[14] = tested on: Spleen; experiment: Biodistribution in Wistar rat spleen at 11+/-2 MBq, iv after 80 mins; assay type: ADME, organism-based
[15] = Biodistribution in Wistar rat trachea at 11+/-2 MBq, iv after 80 mins; assay type: ADME, organism-based
[16] = Biodistribution in 15 mg/kg unlabeled 6,7-dimethoxy-2-(3-(5-methoxy-3,4-dihydronaphthalen-1(2H)-ylidene)propyl)-1,2,3,4-tetrahydroisoquinoline pretreated Wistar rat amygdala at 13+/-2 MBq, iv after 80 mins; assay type: ADME, organism-based; set-up: dose 15 mg/kg, route intravenous
Outline: (§2)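 Male Wistar rats given saline or unlabeled compound via tail vein: 15 mg/kg, dissolved at 10 mg/mL in saline with 35% ethanol. [11C] tracer (8-15 MBq) then given via penile vein. After microPET scanning the anesthetized rats were killed. Tissues were excised and weighed, and blood was spun for plasma and cell fraction. γ counting with decay correction. Results as SUV (tissue MBq/g × body weight/injected dose).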

[17] = tested on: Cerebellum; experiment: Biodistribution in 15 mg/kg unlabeled 6,7-dimethoxy-2-(3-(5-methoxy-3,4-dihydronaphthalen-1(2H)-ylidene)propyl)-1,2,3,4-tetrahydroisoquinoline pretreated Wistar rat cerebellum at 13+/-2 MBq, iv after 80 mins; assay type: ADME, organism-based; set-up: dose 15 mg/kg, route intravenous; outline: as §2
[18] = tested on: Hippocampus; experiment: Biodistribution in 15 mg/kg unlabeled 6,7-dimethoxy-2-(3-(5-methoxy-3,4-dihydronaphthalen-1(2H)-ylidene)propyl)-1,2,3,4-tetrahydroisoquinoline pretreated Wistar rat hippocampus at 13+/-2 MBq, iv after 80 mins; assay type: ADME, organism-based; set-up: dose 15 mg/kg, route intravenous; outline: as §2
[19] = Biodistribution in 15 mg/kg unlabeled 6,7-dimethoxy-2-(3-(5-methoxy-3,4-dihydronaphthalen-1(2H)-ylidene)propyl)-1,2,3,4-tetrahydroisoquinoline pretreated Wistar rat medulla at 13+/-2 MBq, iv after 80 mins; assay type: ADME, organism-based, Medulla of organ; set-up: dose 15 mg/kg, route intravenous; outline: as §2
[20] = tested on: Striatum; experiment: Biodistribution in 15 mg/kg unlabeled 6,7-dimethoxy-2-(3-(5-methoxy-3,4-dihydronaphthalen-1(2H)-ylidene)propyl)-1,2,3,4-tetrahydroisoquinoline pretreated Wistar rat striatum at 13+/-2 MBq, iv after 80 mins; assay type: ADME, organism-based; set-up: dose 15 mg/kg, route intravenous; outline: as §2
[21] = tested on: Colon; experiment: Biodistribution in 15 mg/kg unlabeled 6,7-dimethoxy-2-(3-(5-methoxy-3,4-dihydronaphthalen-1(2H)-ylidene)propyl)-1,2,3,4-tetrahydroisoquinoline pretreated Wistar rat colon at 13+/-2 MBq, iv after 80 mins; assay type: ADME, organism-based; set-up: dose 15 mg/kg, route intravenous; outline: as §2
[22] = tested on: Duodenum; experiment: Biodistribution in 15 mg/kg unlabeled 6,7-dimethoxy-2-(3-(5-methoxy-3,4-dihydronaphthalen-1(2H)-ylidene)propyl)-1,2,3,4-tetrahydroisoquinoline pretreated Wistar rat duodenum at 13+/-2 MBq, iv after 80 mins; assay type: ADME, organism-based; set-up: dose 15 mg/kg, route intravenous; outline: as §2
[23] = tested on: Ileum; experiment: Biodistribution in 15 mg/kg unlabeled 6,7-dimethoxy-2-(3-(5-methoxy-3,4-dihydronaphthalen-1(2H)-ylidene)propyl)-1,2,3,4-tetrahydroisoquinoline pretreated Wistar rat ileum at 13+/-2 MBq, iv after 80 mins; assay type: ADME, organism-based; set-up: dose 15 mg/kg, route intravenous; outline: as §2
[24] = tested on: Kidney; experiment: Biodistribution in 15 mg/kg unlabeled 6,7-dimethoxy-2-(3-(5-methoxy-3,4-dihydronaphthalen-1(2H)-ylidene)propyl)-1,2,3,4-tetrahydroisoquinoline pretreated Wistar rat kidney at 13+/-2 MBq, iv after 80 mins; assay type: ADME, organism-based; set-up: dose 15 mg/kg, route intravenous; outline: as §2
[25] = tested on: Liver; experiment: Biodistribution in 15 mg/kg unlabeled 6,7-dimethoxy-2-(3-(5-methoxy-3,4-dihydronaphthalen-1(2H)-ylidene)propyl)-1,2,3,4-tetrahydroisoquinoline pretreated Wistar rat liver at 13+/-2 MBq, iv after 80 mins; assay type: ADME, organism-based; set-up: dose 15 mg/kg, route intravenous; outline: as §2
[26] = tested on: Lung; experiment: Biodistribution in 15 mg/kg unlabeled 6,7-dimethoxy-2-(3-(5-methoxy-3,4-dihydronaphthalen-1(2H)-ylidene)propyl)-1,2,3,4-tetrahydroisoquinoline pretreated Wistar rat lung at 13+/-2 MBq, iv after 80 mins; assay type: ADME, organism-based; set-up: dose 15 mg/kg, route intravenous; outline: as §2
[27] = tested on: Muscle tissue; experiment: Biodistribution in 15 mg/kg unlabeled 6,7-dimethoxy-2-(3-(5-methoxy-3,4-dihydronaphthalen-1(2H)-ylidene)propyl)-1,2,3,4-tetrahydroisoquinoline pretreated Wistar rat muscle at 13+/-2 MBq, iv after 80 mins; assay type: ADME, organism-based; set-up: dose 15 mg/kg, route intravenous; outline: as §2
[28] = tested on: Pancreas; experiment: Biodistribution in 15 mg/kg unlabeled 6,7-dimethoxy-2-(3-(5-methoxy-3,4-dihydronaphthalen-1(2H)-ylidene)propyl)-1,2,3,4-tetrahydroisoquinoline pretreated Wistar rat pancreas at 13+/-2 MBq, iv after 80 mins; assay type: ADME, organism-based; set-up: dose 15 mg/kg, route intravenous; outline: as §2
[29] = Biodistribution in 15 mg/kg unlabeled 6,7-dimethoxy-2-(3-(5-methoxy-3,4-dihydronaphthalen-1(2H)-ylidene)propyl)-1,2,3,4-tetrahydroisoquinoline pretreated Wistar rat red blood cells at 13+/-2 MBq, iv after 80 mins; assay type: ADME, organism-based, Erythrocyte; set-up: dose 15 mg/kg, route intravenous; outline: as §2
[30] = Biodistribution in 15 mg/kg unlabeled 6,7-dimethoxy-2-(3-(5-methoxy-3,4-dihydronaphthalen-1(2H)-ylidene)propyl)-1,2,3,4-tetrahydroisoquinoline pretreated Wistar rat trachea at 13+/-2 MBq, iv after 80 mins; assay type: ADME, organism-based; set-up: dose 15 mg/kg, route intravenous; outline: as §2
[31] = tested on: Brain; experiment: Biodistribution in Wistar rat brain at 11+/-2 MBq, iv after 56 mins; assay type: ADME, organism-based
[32] = Biodistribution in Wistar rat amygdala at 11+/-2 MBq, iv after 80 mins; assay type: ADME, organism-based
[33] = Biodistribution in Wistar rat cingulate cortex at 11+/-2 MBq, iv after 80 mins; assay type: ADME, organism-based

For `COc1cc2c(cc1OC)CN(CC/C=C1\CCCc3c(O[11CH3])cccc31)CC2`, the SUV [1] was 0.55, the SUV [2] was 0.45 and the SUV [3] was 0.46. The SUV [4] was 0.6, the SUV [5] was 0.46 and the SUV [6] was 0.78. For the same compound, the SUV [7] was 1.85, the SUV [8] was 0.48 and the SUV [9] was 1.94. For the same compound, the SUV [10] was 1.75, the SUV [11] was 1.34 and the SUV [12] was 0.49. The SUV [13] was 0.24, the SUV [14] was 2.66 and the SUV [15] was 1.25. The SUV [16] was 0.44, the SUV [17] was 0.4 and the SUV [18] was 0.44. It also gave an SUV [19] of 0.46, an SUV [20] of 0.4 and an SUV [21] of 0.74. For the same compound, the SUV [22] was 1.01, the SUV [23] was 0.91 and the SUV [24] was 1.3. For the same compound, the SUV [25] was 2.34, the SUV [26] was 2.13 and the SUV [27] was 0.45. For the same compound, the SUV [28] was 2.73, the SUV [29] was 0.3 and the SUV [30] was 0.82. The SUV [31] was 0.88, the SUV [32] was 0.65 and the SUV [33] was 0.7.
